Data on 22 compounds can be found in article PMC10149104 (Journal of medicinal chemistry, 2023).

The target of one data set is recombinant XPNPEP1 (Homo sapiens, UniProt Q9NQW7). Put plainly: Inhibition of recombinant XPNPEP1, H-Lys. Particulars: for XPNPEP1 inhibition (in words): recombinant XPNPEP1. The format is biochemical.
For a further data set, the target named is T1, recombinant human PEPD (Homo sapiens, UniProt P12955).
T1 sequence (P12955 1-493): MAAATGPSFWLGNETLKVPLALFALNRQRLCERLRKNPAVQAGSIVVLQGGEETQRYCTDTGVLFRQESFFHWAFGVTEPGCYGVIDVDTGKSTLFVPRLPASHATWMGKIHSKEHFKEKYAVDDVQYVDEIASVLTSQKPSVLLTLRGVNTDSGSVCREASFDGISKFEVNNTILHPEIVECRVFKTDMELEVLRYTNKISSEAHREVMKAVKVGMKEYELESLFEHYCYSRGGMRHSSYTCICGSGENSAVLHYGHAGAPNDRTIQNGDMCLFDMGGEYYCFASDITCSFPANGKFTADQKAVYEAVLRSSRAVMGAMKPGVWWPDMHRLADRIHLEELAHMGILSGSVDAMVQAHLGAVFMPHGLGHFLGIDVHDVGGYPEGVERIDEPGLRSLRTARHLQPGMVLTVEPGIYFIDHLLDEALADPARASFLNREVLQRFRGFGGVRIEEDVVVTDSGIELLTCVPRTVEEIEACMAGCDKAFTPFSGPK
Put plainly: Inhibition of recombinant PEPD, alanine release assay. It is filed as biochemical.

The subject of a further data set is MV4;11 WT cells. Put plainly: CellTiter-Glo cell viability, WT MV4. The format is cell-based, human. Particulars: CTG, 24 h. On the technique in general: In ATP-based viability assays light output follows the ATP content of the culture.
The nature of data set [1]: Stability in cell culture supernatants. It is filed as in vitro ADME. In a few lines:
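Test compounds are incubated in conditioned medium collected from MV4;11 cultures for 24 h at 37 °C. Intact compound and the free acid product are then quantified by LC/MS, with species identified by retention time. Values are means ± SEM of three biological replicates.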

A further data set has as its system MV4;11 CASP1^−/− cells. Put plainly: CellTiter-Glo cell viability, CASP1 knockout MV4. It is filed as cell-based, human. Particulars: for Cell death independent of CASP1 in MV4;11 cells (in words): WT and CASP1^−/− MV4;11, CTG, 24 h. In a few lines: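 CASP1-knockout MV4;11 cells (generated previously) are grown alongside wild type in RPMI 1640 with 10% FBS at 37 °C in 5% CO2. Cells are plated at 2000 per well in 384-well plates and dosed by pin tool in three-fold dilutions, topping at 100 μM (down to 15.2 nM) or 10 μM (down to 1.5 nM). After 24 h, CellTiter-Glo luminescence is read (2 min shake, 10 min at 25 °C). IC50 values are means ± SEM of three biological replicates.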

A further data set concerns OCI-AML2 cells. Put plainly: PI uptake in OCI-AML2 cells. It is filed as cell-based, human. Particulars: 6.25 μM, compared to CQ31. In short, it runs like this:
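OCI-AML2 cells (2 × 10^4 per well, 384-well, RPMI) are treated with 6.25 μM compound, with PI added at 10 μM final. PI fluorescence (Ex/Em 535/617 nm) is recorded at 37 °C every 5 min over 6 h. Signals are baseline-corrected to DMSO vehicle and normalized to the maximum response. Values are means ± SEM of three biological replicates.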

The test system of data set [2] is DOX-inducible CARD8 E274R mutant THP-1 cells. Put plainly: CARD8 E274R mutant NT degradation assay in CARD8^−/− THP-1 cells. The format is cell-based, human. Particulars: DOX 100 ng/mL 16 h; VbP 10 μM, CQ31/CQ80 20 μM, VP-OMe 1 mM, MeBs 10 μM; 6 h. In short, it runs like this: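 Parental CARD8-knockout THP-1 cells carry a stably integrated doxycycline-inducible CARD8 E274R construct. Cells are grown in RPMI 1640 with L-glutamine and 10% FBS at 37 °C in 5% CO2. They are induced with or without DOX (100 ng/mL, 16 h), then exposed to test compounds for 6 h.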

Data set [3] concerns the target CARD8-DPP9 ternary complex in HEK 293T^CASP1+GSDMD cells (Homo sapiens, UniProt Q86TI2). Put plainly: dTAG-based CARD8-DPP9 ternary complex disruption assay. The format is cell-based. Particulars: dTAG-13 500 nM; VbP 10 μM, CQ31 20 μM, CQ80 20 μM, VP-OMe 1 mM; 6 h; LDH release.

Each structure is given as a SMILES string. Where a SMILES comes first, the peptide text is derived from it. Where only a bound is given, the exact number is not on record here.

Sequence of recombinant XPNPEP1 (Q9NQW7 whole entry): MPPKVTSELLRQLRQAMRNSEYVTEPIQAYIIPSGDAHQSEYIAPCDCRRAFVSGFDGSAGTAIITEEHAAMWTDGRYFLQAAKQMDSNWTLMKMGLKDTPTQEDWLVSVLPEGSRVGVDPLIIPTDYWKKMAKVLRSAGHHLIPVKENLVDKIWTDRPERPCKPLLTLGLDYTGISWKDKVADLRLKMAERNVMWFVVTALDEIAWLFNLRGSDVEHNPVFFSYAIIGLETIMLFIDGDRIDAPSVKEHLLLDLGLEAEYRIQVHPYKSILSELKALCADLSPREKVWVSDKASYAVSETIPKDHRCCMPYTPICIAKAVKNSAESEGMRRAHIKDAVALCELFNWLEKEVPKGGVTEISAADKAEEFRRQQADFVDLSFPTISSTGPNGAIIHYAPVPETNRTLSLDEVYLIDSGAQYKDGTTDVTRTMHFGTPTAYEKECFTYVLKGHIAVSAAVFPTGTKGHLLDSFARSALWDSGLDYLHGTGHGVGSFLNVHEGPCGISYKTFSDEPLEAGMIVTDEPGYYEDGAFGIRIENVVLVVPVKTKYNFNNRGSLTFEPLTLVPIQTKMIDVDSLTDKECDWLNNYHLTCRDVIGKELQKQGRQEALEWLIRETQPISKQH
Sequence of CARD8-DPP9 ternary complex in HEK 293T^CASP1+GSDMD cells (Q86TI2 whole entry, one chain of several): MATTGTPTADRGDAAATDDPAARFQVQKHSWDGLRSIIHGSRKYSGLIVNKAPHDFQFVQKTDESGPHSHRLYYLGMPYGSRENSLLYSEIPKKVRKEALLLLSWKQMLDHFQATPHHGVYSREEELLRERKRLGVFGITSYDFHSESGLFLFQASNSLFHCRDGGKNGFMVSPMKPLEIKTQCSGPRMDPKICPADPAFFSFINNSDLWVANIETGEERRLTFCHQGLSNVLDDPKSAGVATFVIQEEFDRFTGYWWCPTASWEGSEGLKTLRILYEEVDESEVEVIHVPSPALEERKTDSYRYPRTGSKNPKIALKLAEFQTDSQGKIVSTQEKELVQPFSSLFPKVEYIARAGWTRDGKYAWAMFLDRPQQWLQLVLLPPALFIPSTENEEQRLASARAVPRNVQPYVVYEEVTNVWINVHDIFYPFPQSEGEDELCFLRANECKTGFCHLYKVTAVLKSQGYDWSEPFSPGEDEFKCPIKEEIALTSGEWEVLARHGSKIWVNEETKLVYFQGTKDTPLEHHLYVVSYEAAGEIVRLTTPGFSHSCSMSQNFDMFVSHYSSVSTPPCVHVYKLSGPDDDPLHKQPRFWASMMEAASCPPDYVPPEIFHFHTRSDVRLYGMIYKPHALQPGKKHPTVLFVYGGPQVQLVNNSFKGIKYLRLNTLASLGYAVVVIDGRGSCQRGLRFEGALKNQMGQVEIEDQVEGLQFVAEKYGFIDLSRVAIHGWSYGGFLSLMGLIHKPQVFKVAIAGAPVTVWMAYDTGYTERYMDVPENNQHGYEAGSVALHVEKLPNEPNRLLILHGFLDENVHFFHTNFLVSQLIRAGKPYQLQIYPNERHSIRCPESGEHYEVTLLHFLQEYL

Turning to `CC(C)C[C@@H](N)C(O)C(=O)N1CCC[C@H]1C(=O)O` (stereo partly drawn) [CQ04, (2S,3R)-3-amino-2-hydroxy-5-methyl-hexanoyl-proline], the “XPNPEP1 inhibition (in words)” value on recombinant XPNPEP1 is given as “more potent than CQ31”. For the same compound, the “PEPD inhibition (in words)” value at recombinant human PEPD was “more potent than CQ31”.

Regarding `CC(C)C[C@@H](N)[C@H](O)C(=O)N1CCC[C@H]1C(=O)OC(C)(C)C` [CQ34, tert-Butyl ((2S,3R)-3-Amino-2-hydroxy-5-methylhexanoyl)-L-pro-linate], on recombinant XPNPEP1, the “XPNPEP1 inhibition (in words)” value was “inhibited PEPD and XPNPEP1 similarly”. Besides, the “Cytotoxicity / activity against MV4;11 cells (in words)” value (shortened to “Cytotoxicity / activity”) in the data set with MV4;11 WT cells was “slightly more toxic”. The “PEPD inhibition (in words)” value at recombinant human PEPD is “inhibited PEPD and XPNPEP1 similarly”. Moreover, in data set [1], the “Stability in cell culture supernatants (in words)” value is “considerably more stable than CQ31 or CQ94” and the “Time after which completely hydrolyzed” value is listed as at most 8 h. Turning to `COC(=O)[C@@H]1C[C@H](O)CN1C(=O)[C@@H](O)[C@H](N)CC(C)C` [CQ39, Methyl (2S,4S)-1-((2S,3R)-3-Amino-2-hydroxy-5-methylhexano-yl)-4-hydroxypyrrolidine-2-carboxylate], the “Cytotoxicity / activity” value with MV4;11 WT cells was “completely inactive”. In the case of `COC(=O)[C@@H]1CCCN1C(=O)[C@@H](O)[C@H](N)Cc1ccccc1` [CQ42, Methyl ((2S,3R)-3-Amino-2-hydroxy-4-phenylbutanoyl)-l-prolinate], in the data set on MV4;11 WT cells, the “Cytotoxicity / activity” value was “almost completely inactive”. The same measure, in the same setting: with `COC(=O)[C@@H]1CCCN1C(=O)[C@@H](O)[C@H](N)C12CC3CC(CC(C3)C1)C2` [CQ47, Methyl ((2S,3R)-3-(Adamantan-1-yl)-3-amino-2-hydroxypropanoyl)-l-prolinate] the entry was “almost completely inactive”; with `CC(C)C[C@@H](N)[C@H](O)C(=O)N1CCC[C@H]1C(N)=O` [CQ49, (S)-1-((2S,3R)-3-Amino-2-hydroxy-5-methylhexanoyl)-pyrrolidine-2-carboxamide], “retained similar PEPD/XPNPEP1 inhibition and cytotoxicity as CQ31”.

As for `COC(=O)[C@H](CC(C)C)NC(=O)[C@@H](O)[C@H](N)CC(C)C` [CQ52, Methyl ((2S,3R)-3-Amino-2-hydroxy-5-methylhexanoyl)-l-leucinate], at recombinant XPNPEP1, the “XPNPEP1 inhibition (in words)” value was “very weak PEPD and XPNPEP1 inhibitors”. The “Cell death independent of CASP1 in MV4;11 cells (in words)” value (from here on “Cell death independent of CASP1”) in the data set with MV4;11 CASP1^−/− cells is reported as “triggered CASP1-independent cell death”. Moreover, the “PEPD inhibition (in words)” value at recombinant human PEPD was “very weak PEPD and XPNPEP1 inhibitors”. Regarding `CC(C)C[C@@H](N)[C@H](O)C(=O)N1CCC[C@H]1CNS(C)(=O)=O` [CQ53, N-(((S)-1-((2S,3R)-3-Amino-2-hydroxy-5-methylhexanoyl)-pyrrolidin-2-yl)methyl)methanesulfon-amide], in the data set on MV4;11 WT cells, the “Cytotoxicity / activity” value is “completely inactive in cells”. On the same count and under the same terms, with `CONC(=O)[C@@H]1CCCN1C(=O)[C@@H](O)[C@H](N)CC(C)C` [CQ55, (S)-1-((2S,3R)-3-Amino-2-hydroxy-5-methylhexanoyl)-N-methoxypyrrolidine-2-carboxamide] the entry was “completely inactive in cells”.

Consider `COC(=O)[C@@H]1CCCN1C(=O)[C@@H](O)[C@H](N)C1CC1` [CQ62, Methyl ((2S,3R)-3-Amino-3-cyclopropyl-2-hydroxypropanoyl)-l-prolinate], for which, in the data set on MV4;11 WT cells, the “Cytotoxicity / activity” value was “almost completely inactive”.

With `COC(=O)[C@H](Cc1ccccc1)NC(=O)[C@@H](O)[C@H](N)CC(C)C` [CQ72, Methyl ((2S,3R)-3-Amino-2-hydroxy-5-methylhexanoyl)-l-phenylalaninate], the “XPNPEP1 inhibition (in words)” value at recombinant XPNPEP1 is “very weak PEPD and XPNPEP1 inhibitors”. In the data set on MV4;11 CASP1^−/− cells, the “Cell death independent of CASP1” value is recorded as “triggered CASP1-independent cell death”. In addition, the “PEPD inhibition (in words)” value at recombinant human PEPD was “very weak PEPD and XPNPEP1 inhibitors”. With `COC(=O)[C@@H]1CCCN1C(=O)[C@@H](O)[C@H](N)CCCCO` [CQ75], the “Cytotoxicity / activity” value in the data set on MV4;11 WT cells is recorded as “lost cytotoxicity”. On recombinant human PEPD, the “PEPD inhibition (in words)” value is reported as “retained PEPD inhibition”.

With `CC(C)C[C@@H](N)[C@H](O)C(=O)N1CCCC1` [CQ76, (2S,3R)-3-Amino-2-hydroxy-5-methyl-1-(pyrrolidin-1-yl)hexan-1-one], the “Cytotoxicity / activity” value with MV4;11 WT cells is reported as “abrogated all activity”. As for `COC(=O)[C@@H](NC(=O)[C@@H]1CCCN1C(=O)[C@@H](O)[C@H](N)CC(C)C)C(C)C` [CQ78, Methyl ((2S,3R)-3-Amino-2-hydroxy-5-methylhexanoyl)-l-prolyl-l-valinate], in the data set on OCI-AML2 cells, the “Rate of lytic cell death by PI uptake in OCI-AML2 cells” value is recorded as “caused more rapid lytic cell death”. With `CC(C)C[C@H](NC(=O)[C@@H]1CCCN1C(=O)[C@@H](O)[C@H](N)CC(C)C)C(=O)O` [CQ92], the “XPNPEP1 inhibition (in words)” value on recombinant XPNPEP1 was “more potent inhibitor of both PEPD and XPNPEP1 than CQ80”. Moreover, the “PEPD inhibition (in words)” value at recombinant human PEPD is “more potent inhibitor of both PEPD and XPNPEP1 than CQ80”.

In the case of `CC(C)C[C@@H](N)[C@H](O)C(=O)N1CCC[C@H]1C(=O)OC1CCCC1` [CQ94, Cyclopentyl ((2S,3R)-3-Amino-2-hydroxy-5-methylhexanoyl)-L-prolinate], on recombinant XPNPEP1, the “XPNPEP1 inhibition (in words)” value was “inhibited PEPD and XPNPEP1 similarly”. Besides, the “Cytotoxicity / activity” value with MV4;11 WT cells is recorded as “slightly more toxic”. The “PEPD inhibition (in words)” value on recombinant human PEPD is “inhibited PEPD and XPNPEP1 similarly”. Regarding `CC(C)CCNC(=O)[C@@H]1CCCN1C(=O)[C@@H](O)[C@H](N)CC(C)C` [CQ95, (S)-1-((2S,3R)-3-Amino-2-hydroxy-5-methylhexanoyl)-N-isopentylpyrrolidine-2-carboxamide], the “Cytotoxicity / activity” value in the data set on MV4;11 WT cells was “retained similar PEPD/XPNPEP1 inhibition and cytotoxicity as CQ31”. Still for that read-out and setting: the same measure for `CC(C)C[C@@H](N)[C@H](O)C(=O)N1CCC[C@H]1c1nnn[nH]1` [CQ99, (2S,3R)-1-((S)-2-(1H-Tetrazol-5-yl)pyrrolidin-1-yl)-3-amino-2-hydroxy-5-methylhexan-1-one]: “completely inactive in cells”. For the compound `CC(C)C[C@H](NC(=O)[C@@H]1CCCN1C(=O)[C@@H](O)[C@H](N)CC(C)C)C(=O)NCCc1ccccc1` [CQ116, (S)-1-((2S,3R)-3-Amino-2-hydroxy-5-methylhexanoyl)-N-((S)-4-methyl-1-oxo-1-(phenethylamino)pentan-2-yl)pyrrolidine-2-carboxamide], the “Stability in cell culture supernatants (in words)” value in data set [1] is “completely stable”. Regarding `COC(=O)[C@H](CC(C)C)NC(=O)[C@@H](O)[C@H](N)Cc1ccccc1` [MeBs, bestatin methyl ester, reference compound], the “Cell death independent of CASP1” value with MV4;11 CASP1^−/− cells is recorded as “CASP1-independent cell death”. The “Additional cell death in CARD8 E274R assay (NT degradation)” value in data set [2] is listed as “still induce considerably more cell death”. As for `COC(=O)[C@@H]1CCCN1C(=O)[C@@H](N)C(C)C` [VP-OMe, reference compound] (H-Val-Pro-OMe), in data set [2], the “Additional cell death in CARD8 E274R assay (NT degradation)” value is listed as “did not cause substantially more death”. In data set [3], the “Pyroptosis after dTAG-13 treatment (ternary complex destabilization)” value is on record as “induce more pyroptosis after dTAG-13 treatment”.

For the compound `C[C@H](NC(=O)[C@@H]1CCCN1C(=O)[C@@H]1CCCN1C(=O)[C@@H](O)[C@H](N)Cc1ccccc1)C(N)=O` [apstatin, reference compound], the IC50 on recombinant XPNPEP1 (read-out: XPNPEP1 IC50 (μM ± SEM), recombinant XPNPEP1, H-Lys(abz)-Pro-Pro-pNA cleavage, means ± SEM of three biological replicates) was 18 ± 1.7 µM; in the data set with MV4;11 CASP1^−/− cells (read-out: MV4;11 CASP1^−/− IC50, CTG cell viability after 24 h treatment), over 20 µM. The “Cytotoxicity / activity” value with MV4;11 WT cells is “not cytotoxic at all”.
